pKi: −log10 of the molar value.
Assays:
[1] = Ratio of Ki for SERT to Ki for DAT
Summary of the method: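 SERT Ki divided by DAT Ki. Both come from [125I]RTI-55 (0.01 nM) binding in pH 7.4 sodium phosphate/BSA buffer with protease inhibitors, run in triplicate for 18–24 h at 4 °C.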

[2] = target: Sodium-dependent serotonin transporter (Homo sapiens, UniProt P31645); experiment: Displacement of [125I]RTI55 from SERT
Summary of the method: (§1)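 [125I]RTI-55 at 0.01 nM (s.a. 2200 Ci/mmol) competitive binding. Drugs and blocker in 55.2 mM sodium phosphate pH 7.4 with 1 mg/mL BSA. Radioligand in the same buffer with chymostatin 25 μg/mL, leupeptin 25 μg/mL, EDTA 100 μM and EGTA 100 μM. Triplicate incubation for 18–24 h at 4 °C (equilibrium), 1 mL final volume. Ki derived.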

[3] = target: Sodium-dependent dopamine transporter (Homo sapiens, UniProt Q01959); experiment: Displacement of [125I]RTI55 from DAT; summary of the method: as §1
Chain of Sodium-dependent dopamine transporter (Q01959 whole entry): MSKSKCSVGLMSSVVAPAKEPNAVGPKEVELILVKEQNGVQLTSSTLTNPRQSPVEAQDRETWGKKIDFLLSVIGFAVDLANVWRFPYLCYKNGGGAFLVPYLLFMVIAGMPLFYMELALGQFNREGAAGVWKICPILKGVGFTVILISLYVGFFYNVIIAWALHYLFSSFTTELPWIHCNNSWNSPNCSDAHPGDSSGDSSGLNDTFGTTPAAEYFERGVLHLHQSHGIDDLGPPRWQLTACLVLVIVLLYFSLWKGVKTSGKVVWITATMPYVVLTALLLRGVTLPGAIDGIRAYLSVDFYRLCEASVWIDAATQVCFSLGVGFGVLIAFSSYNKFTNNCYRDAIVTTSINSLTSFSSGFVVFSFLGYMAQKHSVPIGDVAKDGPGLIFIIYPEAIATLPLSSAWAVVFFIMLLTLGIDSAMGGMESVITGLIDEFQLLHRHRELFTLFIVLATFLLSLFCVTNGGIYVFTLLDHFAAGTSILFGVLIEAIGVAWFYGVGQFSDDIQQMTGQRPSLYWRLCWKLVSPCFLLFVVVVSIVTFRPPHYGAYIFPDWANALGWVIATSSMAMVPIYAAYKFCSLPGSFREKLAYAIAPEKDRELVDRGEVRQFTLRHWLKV

Chain of Sodium-dependent serotonin transporter (P31645 whole entry): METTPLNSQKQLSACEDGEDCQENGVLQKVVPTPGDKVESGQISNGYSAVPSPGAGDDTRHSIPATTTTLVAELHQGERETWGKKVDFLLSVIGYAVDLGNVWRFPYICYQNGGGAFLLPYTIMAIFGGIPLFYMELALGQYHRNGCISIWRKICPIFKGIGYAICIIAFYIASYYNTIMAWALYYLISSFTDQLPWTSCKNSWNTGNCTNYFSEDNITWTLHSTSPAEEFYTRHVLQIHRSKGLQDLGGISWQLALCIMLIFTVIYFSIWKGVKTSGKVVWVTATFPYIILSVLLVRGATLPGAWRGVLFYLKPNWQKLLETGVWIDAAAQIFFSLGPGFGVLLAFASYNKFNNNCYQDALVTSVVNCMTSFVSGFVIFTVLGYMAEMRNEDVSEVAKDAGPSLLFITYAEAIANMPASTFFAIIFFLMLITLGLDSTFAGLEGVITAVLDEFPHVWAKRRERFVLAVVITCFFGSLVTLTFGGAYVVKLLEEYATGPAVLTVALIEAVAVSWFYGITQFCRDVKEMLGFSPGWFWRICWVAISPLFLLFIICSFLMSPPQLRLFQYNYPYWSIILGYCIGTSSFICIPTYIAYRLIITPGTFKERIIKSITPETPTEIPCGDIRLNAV

## FC[C@H](Cc1ccccc1)N1CCN(CCOC(c2ccc(F)cc2)c2ccc(F)cc2)CC1
[1]
  Ratio Ki: 0.8
[2]
  pKi: 6.96

## C=C(CCN1CCN(CCOC(c2ccccc2)c2ccccc2)CC1)c1ccccc1
[1]
  Ratio Ki: 59
[2]
  pKi: 5.74

## O[C@H](Cc1ccccc1)CN1CCN(CCOC(c2ccccc2)c2ccccc2)CC1
[3]
  pKi: 7.60
[1]
  Ratio Ki: 72
[2]
  pKi: 5.74

## CC(O)(Cc1ccccc1)CN1CCN(CCOC(c2ccc(F)cc2)c2ccc(F)cc2)CC1 (centres undefined)
[1]
  Ratio Ki: 6
[2]
  pKi: 6.51

## O=C(CN1CCN(CCOC(c2ccccc2)c2ccccc2)CC1)c1ccccc1
[1]
  Ratio Ki: 3
[2]
  pKi: 5.85

## O=C(CN1CCN(CCOC(c2ccc(F)cc2)c2ccc(F)cc2)CC1)c1ccccc1
[1]
  Ratio Ki: 2
[2]
  pKi: 7.06

## C=C(Cc1ccccc1)CN1CCN(CCOC(c2ccc(F)cc2)c2ccc(F)cc2)CC1
[1]
  Ratio Ki: 4
[2]
  pKi: 6.37

## CC(Cc1ccccc1)CN1CCN(CCOC(c2ccc(F)cc2)c2ccc(F)cc2)CC1 (single isomer, unassigned; (-)) [listing 1 of 2 here]
[2]
  pKi: 6.72

## CO[C@H](Cc1ccccc1)CN1CCN(CCOC(c2ccc(F)cc2)c2ccc(F)cc2)CC1
[1]
  Ratio Ki: 9
[2]
  pKi: 6.60

## C=C(CCN1CCN(CCOC(c2ccc(F)cc2)c2ccc(F)cc2)CC1)c1ccccc1
[1]
  Ratio Ki: 11
[2]
  pKi: 6.72

## CO[C@@H](Cc1ccccc1)CN1CCN(CCOC(c2ccc(F)cc2)c2ccc(F)cc2)CC1
[1]
  Ratio Ki: 8
[2]
  pKi: 6.66

## O[C@H](Cc1ccccc1)CN1CCN(CCOC(c2ccc(F)cc2)c2ccc(F)cc2)CC1
[3]
  pKi: 7.92
[1]
  Ratio Ki: 13
[2]
  pKi: 6.80

## FC[C@@H](Cc1ccccc1)N1CCN(CCOC(c2ccc(F)cc2)c2ccc(F)cc2)CC1
[1]
  Ratio Ki: 2
[2]
  pKi: 6.72

## O=C(Cc1ccccc1)CN1CCN(CCOC(c2ccc(F)cc2)c2ccc(F)cc2)CC1
[1]
  Ratio Ki: 38
[2]
  pKi: 6.60

## N[C@H](Cc1ccccc1)CN1CCN(CCOC(c2ccc(F)cc2)c2ccc(F)cc2)CC1
[1]
  Ratio Ki: 1
[2]
  pKi: 7.66

## CC(Cc1ccccc1)CN1CCN(CCOC(c2ccc(F)cc2)c2ccc(F)cc2)CC1 (stereo in doubt; (+)-7) [listing 1 of 2 here]
[1]
  Ratio Ki: 7

## O[C@@H](Cc1ccccc1)CN1CCN(CCOC(c2ccc(F)cc2)c2ccc(F)cc2)CC1
[3]
  pKi: 9.12
[1]
  Ratio Ki: 307
[2]
  pKi: 6.64

## CC(Cc1ccccc1)CN1CCN(CCOC(c2ccc(F)cc2)c2ccc(F)cc2)CC1 (single isomer, unassigned; (-)) [listing 2 of 2 here]
[1]
  Ratio Ki: 11

## CC(O)(CCN1CCN(CCOC(c2ccccc2)c2ccccc2)CC1)c1ccccc1 (centres undefined)
[1]
  Ratio Ki: 254
[2]
  pKi: 5.74

## CC(O)(Cc1ccccc1)CN1CCN(CCOC(c2ccccc2)c2ccccc2)CC1 (centres undefined)
[1]
  Ratio Ki: 14
[2]
  pKi: 5.70

## O=C(Cc1ccccc1)CN1CCN(CCOC(c2ccccc2)c2ccccc2)CC1
[1]
  Ratio Ki: 250
[2]
  pKi: 5.60

## Fc1ccc(C(OCCN2CCN(CCc3ccccc3)CC2)c2ccc(F)cc2)cc1
[3]
  pKi: 8.10
[1]
  Ratio Ki: 5
[2]
  pKi: 7.44

## N[C@@H](Cc1ccccc1)CN1CCN(CCOC(c2ccc(F)cc2)c2ccc(F)cc2)CC1
[1]
  Ratio Ki: 2
[2]
  pKi: 7.06

## CC(O)(CCN1CCN(CCOC(c2ccc(F)cc2)c2ccc(F)cc2)CC1)c1ccccc1 (centres undefined)
[1]
  Ratio Ki: 39
[2]
  pKi: 6.82

## C=C(Cc1ccccc1)CN1CCN(CCOC(c2ccccc2)c2ccccc2)CC1
[1]
  Ratio Ki: 8
[2]
  pKi: 5.48

## CC(Cc1ccccc1)CN1CCN(CCOC(c2ccc(F)cc2)c2ccc(F)cc2)CC1 (stereo in doubt; (+)-7) [listing 2 of 2 here]
[2]
  pKi: 6.92

## O[C@@H](Cc1ccccc1)CN1CCN(CCOC(c2ccccc2)c2ccccc2)CC1
[3]
  pKi: 8.64
[1]
  Ratio Ki: 957
[2]
  pKi: 5.66

## Fc1ccc(C(OCCN2CCN(C[C@H](F)Cc3ccccc3)CC2)c2ccc(F)cc2)cc1
[1]
  Ratio Ki: 25
[2]
  pKi: 6.27

## Fc1ccc(C(OCCN2CCN(C[C@@H](F)Cc3ccccc3)CC2)c2ccc(F)cc2)cc1
[1]
  Ratio Ki: 109
[2]
  pKi: 6.54

— ChEMBL document CHEMBL1149914 (J Med Chem, 2008)
